Data on 19 molecules can be found in ChEMBL document CHEMBL1148817, “Synthesis and radioligand binding studies of bis-isoquinolinium derivatives as small conductance Ca(2+)-activated K(+) channel blockers” (J Med Chem, 2007).

Structures are written as SMILES.

One test deals with T1, Small conductance calcium-activated potassium channel (Rattus norvegicus, UniProt P70604+P70606+P70605). The test is described as follows: Blockade of SK channel in Wistar rat brain assessed as inhibition of apamin-sensitive after-hyperpolarisation. The essentials:
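Apamin-sensitive AHP area (mV s) measured as percent reduction, normalized to block by 300 nM apamin; four sweeps averaged. IC50 from Hill equation fit; mean ± SD, n = 3.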
In the case of `COc1cc2cc[n+](C)c(Cc3ccccc3Cc3c4cc(OC)c(OC)cc4cc[n+]3C)c2cc1OC.[I-].[I-]`, the IC50 (in general, the point on the concentration scale where inhibition reaches its midpoint) is 3800 nM.

Turning to `COc1cc2cc[n+](C)c(Cc3cccc(Cc4c5c(OC)c(OC)c(OC)cc5cc[n+]4C)c3)c2c(OC)c1OC.[I-].[I-]`, the IC50 was 2400 nM.

For the molecule `COc1cc2cc[n+](C)c(Cc3ccccc3Cc3c4c(OC)c(OC)c(OC)cc4cc[n+]3C)c2c(OC)c1OC.[I-].[I-]`, the IC50 came out at 4100 nM.

As for `COc1cc2cc[n+](C)c(CCCCc3c4c(OC)c(OC)c(OC)cc4cc[n+]3C)c2c(OC)c1OC.[I-].[I-]`, the IC50 was determined as 4400 nM.

With `COc1ccc(C[C@H]2c3cc(OC)c(OC)cc3CC[N+]2(C)C)cc1OC.[I-]` [LAUDANOSINE METHIODIDE], the IC50 is 15000 nM.

The next test deals with Small conductance calcium-activated potassium channel (Rattus norvegicus) (UniProt P70604+P70606+P70605). Description: Displacement of [125I]apamin from SK channel in Wistar rat cortex at 10 uM. (In general: Loss of bound radioactivity is the signal in a displacement assay; it reports binding, not function.)
As to `COc1cc2cc[n+](C)c(CCCCCc3c4cc(OC)c(OC)cc4cc[n+]3C)c2cc1OC.[I-].[I-]`, the Activity was more than 58%.

Regarding `C[n+]1ccc2ccccc2c1CCCCc1c2ccccc2cc[n+]1C.[I-].[I-]`, the Activity is more than 58%.

Take `COc1cc2cc[n+](C)c(Cc3ccccc3Cc3c4cc(OC)c(OC)cc4cc[n+]3C)c2cc1OC.[I-].[I-]`: the Activity is more than 58%.

For `COc1cc2cc[n+](C)c(Cc3cccc(Cc4c5c(OC)c(OC)c(OC)cc5cc[n+]4C)c3)c2c(OC)c1OC.[I-].[I-]`, the Activity is more than 58%.

For the molecule `C[n+]1ccc2ccccc2c1Cc1ccc(Cc2c3ccccc3cc[n+]2C)cc1.[I-].[I-]`, the Activity is more than 58%.

Take `COc1cc2cc[n+](C)c(CCCc3c4cc(OC)c(OC)cc4cc[n+]3C)c2cc1OC.[I-].[I-]`: the Activity is more than 58%.

As for `C[n+]1ccc2ccccc2c1Cc1cccc(Cc2c3ccccc3cc[n+]2C)c1.[I-].[I-]`, the Activity is more than 58%.

`COc1cc2cc[n+](C)c(CCCCc3c4cc(OC)c(OC)cc4cc[n+]3C)c2cc1OC.[I-].[I-]`: the Activity was more than 58%.

Consider `COc1cc2cc[n+](C)c(Cc3ccc(Cc4c5c(OC)c(OC)c(OC)cc5cc[n+]4C)cc3)c2c(OC)c1OC.[I-].[I-]`, for which the Activity was more than 58%.

As for `COc1cc2cc[n+](C)c(Cc3ccccc3Cc3c4c(OC)c(OC)c(OC)cc4cc[n+]3C)c2c(OC)c1OC.[I-].[I-]`, the Activity was more than 58%.

As to `COc1cc2cc[n+](C)c(CCCCc3c4c(OC)c(OC)c(OC)cc4cc[n+]3C)c2c(OC)c1OC.[I-].[I-]`, the Activity was more than 58%.

Consider `COc1ccc(C[C@H]2c3cc(OC)c(OC)cc3CC[N+]2(C)C)cc1OC.[I-]` [LAUDANOSINE METHIODIDE], for which the Activity is more than 58%.

Regarding `C[n+]1ccc2ccccc2c1CCCc1c2ccccc2cc[n+]1C.[I-].[I-]`, the Activity is more than 58%.

Turning to `C[n+]1ccc2ccccc2c1CCCCCc1c2ccccc2cc[n+]1C.[I-].[I-]`, the Activity was more than 58%.

For `Cc1cc(N)c2ccccc2[n+]1CCCCCCCCCC[n+]1c(C)cc(N)c2ccccc21.[Cl-].[Cl-]` [DEQUALINIUM CHLORIDE], the Activity was more than 58%.

As to `COc1cc2cc[n+](C)c(Cc3ccc(Cc4c5cc(OC)c(OC)cc5cc[n+]4C)cc3)c2cc1OC.[I-].[I-]`, the Activity was more than 58%.

`COc1cc2cc[n+](C)c(CCCc3c4c(OC)c(OC)c(OC)cc4cc[n+]3C)c2c(OC)c1OC.[I-].[I-]`: the Activity is more than 58%.

As to `C[n+]1ccc2ccccc2c1Cc1ccccc1Cc1c2ccccc2cc[n+]1C.[I-].[I-]`, the Activity is more than 58%.

For the molecule `COc1cc2cc[n+](C)c(Cc3cccc(Cc4c5cc(OC)c(OC)cc5cc[n+]4C)c3)c2cc1OC.[I-].[I-]`, the Activity was more than 58%.

The target of the next test is T1, Small conductance calcium-activated potassium channel. Description: Displacement of [125I]apamin from SK channel in Wistar rat cortex. The essentials: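 Rat cortex synaptosomes (0.2 mg protein/mL) incubated 1 h at 0 °C with 10 pM 125I-apamin and eight drug concentrations (10-4.5 to 10^-8 M) in 10 mM Tris-HCl pH 7.5, 5.4 mM KCl, 0.1% BSA. Nonspecific binding defined with 0.1 µM unlabeled apamin. Filtration on PEI-coated GF/C filters, scintillation counting, curve fitting.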
Turning to `COc1cc2cc[n+](C)c(CCCCCc3c4cc(OC)c(OC)cc4cc[n+]3C)c2cc1OC.[I-].[I-]`, the inhibition constant (Ki) (commonly a measure of affinity in units of concentration, obtained from inhibition or displacement) is 150 nM.

As for `C[n+]1ccc2ccccc2c1CCCCc1c2ccccc2cc[n+]1C.[I-].[I-]`, the Ki was determined as 1962 nM.

In the case of `COc1cc2cc[n+](C)c(Cc3ccccc3Cc3c4cc(OC)c(OC)cc4cc[n+]3C)c2cc1OC.[I-].[I-]`, the Ki was 33 nM.

Consider `COc1cc2cc[n+](C)c(Cc3cccc(Cc4c5c(OC)c(OC)c(OC)cc5cc[n+]4C)c3)c2c(OC)c1OC.[I-].[I-]`, for which the Ki was 23 nM.

On to `C[n+]1ccc2ccccc2c1Cc1ccc(Cc2c3ccccc3cc[n+]2C)cc1.[I-].[I-]`, for which the Ki stood at 1103 nM.

In the case of `COc1cc2cc[n+](C)c(CCCc3c4cc(OC)c(OC)cc4cc[n+]3C)c2cc1OC.[I-].[I-]`, the Ki is given as 196 nM.

As for `C[n+]1ccc2ccccc2c1Cc1cccc(Cc2c3ccccc3cc[n+]2C)c1.[I-].[I-]`, the inhibition constant (Ki) worked out at 132 nM.

For `COc1cc2cc[n+](C)c(CCCCc3c4cc(OC)c(OC)cc4cc[n+]3C)c2cc1OC.[I-].[I-]`, the Ki is listed as 164 nM.

In the case of `COc1cc2cc[n+](C)c(Cc3ccc(Cc4c5c(OC)c(OC)c(OC)cc5cc[n+]4C)cc3)c2c(OC)c1OC.[I-].[I-]`, the Ki turned out to be 280 nM.

As to `COc1cc2cc[n+](C)c(Cc3ccccc3Cc3c4c(OC)c(OC)c(OC)cc4cc[n+]3C)c2c(OC)c1OC.[I-].[I-]`, the inhibition constant (Ki) is 35 nM.

On to `COc1cc2cc[n+](C)c(CCCCc3c4c(OC)c(OC)c(OC)cc4cc[n+]3C)c2c(OC)c1OC.[I-].[I-]`, for which the Ki is 42 nM.

Turning to `C[n+]1ccc2ccccc2c1CCCc1c2ccccc2cc[n+]1C.[I-].[I-]`, the Ki amounted to 1687 nM.

`C[n+]1ccc2ccccc2c1CCCCCc1c2ccccc2cc[n+]1C.[I-].[I-]`: the inhibitory constant (Ki) was 1465 nM.

In the case of `Cc1cc(N)c2ccccc2[n+]1CCCCCCCCCC[n+]1c(C)cc(N)c2ccccc21.[Cl-].[Cl-]` [DEQUALINIUM CHLORIDE], the Ki is given as 221 nM.

On to `COc1cc2cc[n+](C)c(Cc3ccc(Cc4c5cc(OC)c(OC)cc5cc[n+]4C)cc3)c2cc1OC.[I-].[I-]`, for which the inhibition constant Ki was 163 nM.

In the case of `COc1cc2cc[n+](C)c(CCCc3c4c(OC)c(OC)c(OC)cc4cc[n+]3C)c2c(OC)c1OC.[I-].[I-]`, the Ki was 90 nM.

As for `C[n+]1ccc2ccccc2c1Cc1ccccc1Cc1c2ccccc2cc[n+]1C.[I-].[I-]`, the inhibitory constant (Ki) came out at 438 nM.

As for `COc1cc2cc[n+](C)c(Cc3cccc(Cc4c5cc(OC)c(OC)cc5cc[n+]4C)c3)c2cc1OC.[I-].[I-]`, the Ki is reported as 106 nM.
